Values after ≈ are worked out from the molar mass of the structure shown. Positions of bridges follow the written chain, without caps; N, C: chain ends. Non-standard residues stand in square brackets, D forms with d. Residues, ends and D or L forms follow the SMILES beside them. *: point of attachment. Octanoyl(6-Me) = CCC(C)CCCCC(=O)*; Dab = NCC[C@H](N)C(=O)O
Columns and labels:
PC-3 = test: Cytotoxicity against human PC3 cells after 72 hrs by SRB assay; assay type: functional, cell-based; details: PC-3, 72 h
How it was run: (§1)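 SRB assay. Cells were seeded 24 h, then given a range of compound concentrations for 72 h at 37 °C. Fixed with cold 10% TCA for 2 h at 4 °C, washed, stained with 0.4% SRB, rinsed with 1% acetic acid, and dye dissolved in 10 mM Tris. OD read at 515 nm. IC50 by the Reed–Muench method.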

HCT-116 = test: Cytotoxicity against human HCT116 cells after 72 hrs by SRB assay; assay type: functional, cell-based; details: HCT-116, 72 h; how it was run: as §1
[1] = target: Rho-associated protein kinase 2 (Homo sapiens, UniProt O75116); test: Inhibition of ROCK2 (unknown origin) using SKT S2 as substrate measured after 30 mins by HTRF assay
How it was run: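 HTRF KinEASE format. Compound dilutions were added to a substrate/enzyme/ATP mixture and incubated 0.5 h at 37 °C. SA-XL665 and STK antibody–cryptate were then added, followed by 1 h at room temperature before HTRF read-out. Triplicate.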

Escherichia coli = test: Antimicrobial activity against Escherichia coli ATCC 25922 after 12 hrs by microdilution method; assay type: functional; details: ATCC 25922, 12 h
How it was run: (§2)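 Broth microdilution in 96-well plates. A 10 mg/mL DMSO stock was serially diluted in microbial cell suspension, 200 μL final. Plates were incubated at 37 °C for 12 h. MIC was read as the lowest concentration completely clear against a black background. Triplicate. E. coli strain ATCC 25922; C. albicans strain not specified.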

Staphylococcus aureus = test: Antimicrobial activity against methicillin-resistant Staphylococcus aureus ATCC 43300 after 12 hrs by microdilution method; assay type: functional; details: ATCC 43300, 12 h
How it was run: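 Broth microdilution. Compound stock of 10 mg/mL in DMSO was serially diluted with microbial cell suspension to a series of concentrations in 96-well plates. Plates were incubated at 37 °C for 12 h. MIC is the lowest concentration that stays completely clear against a black background. Vancomycin served as positive control. Tests were run in triplicate.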

Candida albicans = test: Antimicrobial activity against Candida albicans after 12 hrs by microdilution method; assay type: functional; how it was run: as §2

Rho-associated protein kinase 2, sequence (O75116 whole entry): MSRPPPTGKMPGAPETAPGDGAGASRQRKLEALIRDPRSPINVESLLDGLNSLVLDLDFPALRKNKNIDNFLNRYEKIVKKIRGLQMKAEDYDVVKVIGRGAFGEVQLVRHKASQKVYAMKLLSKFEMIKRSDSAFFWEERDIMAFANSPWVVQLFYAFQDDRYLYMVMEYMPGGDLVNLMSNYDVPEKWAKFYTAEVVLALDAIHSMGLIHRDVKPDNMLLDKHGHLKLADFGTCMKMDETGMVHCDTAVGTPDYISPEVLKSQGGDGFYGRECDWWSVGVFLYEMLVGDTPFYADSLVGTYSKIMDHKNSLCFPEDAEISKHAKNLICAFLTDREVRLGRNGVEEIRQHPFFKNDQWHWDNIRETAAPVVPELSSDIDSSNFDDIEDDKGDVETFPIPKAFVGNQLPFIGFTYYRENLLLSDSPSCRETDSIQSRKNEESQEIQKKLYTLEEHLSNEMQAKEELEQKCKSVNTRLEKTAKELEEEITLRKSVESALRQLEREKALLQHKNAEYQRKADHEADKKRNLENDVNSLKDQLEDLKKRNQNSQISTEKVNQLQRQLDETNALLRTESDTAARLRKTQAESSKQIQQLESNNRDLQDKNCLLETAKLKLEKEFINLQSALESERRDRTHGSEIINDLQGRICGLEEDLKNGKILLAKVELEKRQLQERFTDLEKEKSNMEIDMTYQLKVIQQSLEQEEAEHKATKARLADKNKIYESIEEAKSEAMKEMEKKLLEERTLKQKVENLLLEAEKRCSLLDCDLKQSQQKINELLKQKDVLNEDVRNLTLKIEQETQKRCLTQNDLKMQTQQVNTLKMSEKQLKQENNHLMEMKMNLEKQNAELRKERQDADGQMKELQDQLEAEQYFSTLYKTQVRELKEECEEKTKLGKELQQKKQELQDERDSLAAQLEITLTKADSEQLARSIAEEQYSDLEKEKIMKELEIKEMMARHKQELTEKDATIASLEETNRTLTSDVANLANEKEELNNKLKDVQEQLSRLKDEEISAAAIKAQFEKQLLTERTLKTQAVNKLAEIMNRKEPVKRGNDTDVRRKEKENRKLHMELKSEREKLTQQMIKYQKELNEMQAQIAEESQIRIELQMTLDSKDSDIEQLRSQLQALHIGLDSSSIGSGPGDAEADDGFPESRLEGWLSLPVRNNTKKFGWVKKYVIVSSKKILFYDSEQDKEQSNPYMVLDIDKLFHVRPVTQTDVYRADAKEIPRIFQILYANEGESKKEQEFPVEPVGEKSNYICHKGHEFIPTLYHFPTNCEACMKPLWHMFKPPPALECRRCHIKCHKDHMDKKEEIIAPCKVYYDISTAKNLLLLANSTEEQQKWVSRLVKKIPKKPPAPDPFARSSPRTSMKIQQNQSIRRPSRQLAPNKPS

SMILES | IC50 (PC-3) [µM] | IC50 (HCT-116) [µM] | IC50 [1] [µM] | MIC (Escherichia coli) [µg/mL] | MIC (Staphylococcus aureus) [µg/mL] | MIC (Candida albicans) [µg/mL]
COC(=O)C[C@H]1O[C@H](C)c2c(oc(=O)c3ccc([C@H]4C[C@@H](N(C)C)[C@H](O)[C@@H](C)O4)c(O)c3c2=O)[C@H]1O | > 40 | > 40 | > 20 | 10 (≈ 19.8 µM) | 15 (≈ 29.7 µM) | 10 (≈ 19.8 µM)
COC(=O)C[C@@H]1C[C@@]2(O)C(=O)c3ccc([C@H]4C[C@@H](N(C)C)[C@H](O)[C@@H](C)O4)c(O)c3C(=O)[C@]2(O)[C@@H](C)O1 | 16 | 4.4 | > 20 | 5 (≈ 9.85 µM) | 6 (≈ 11.8 µM) | 9 (≈ 17.7 µM)
C[C@H]1O[C@@H]2CC(=O)O[C@@H]2c2oc(=O)c3ccc([C@H]4C[C@@H](N(C)C)[C@H](O)[C@@H](C)O4)c(O)c3c(=O)c21 | > 40 | > 40 | > 20 | 8 (≈ 16.9 µM) | 12 (≈ 25.3 µM) | 7 (≈ 14.8 µM)
COC(=O)C[C@H]1OC(C)=C2C(=O)c3c(ccc([C@H]4C[C@@H](N(C)C)[C@H](O)[C@@H](C)O4)c3O)C(=O)C2=C1O | 19 | 2.9 | 9 | 4 (≈ 8.21 µM) | 3 (≈ 6.15 µM) | 6 (≈ 12.3 µM)
CCC(C)CCCCC(=O)N[C@@H](CCN)C(=O)N[C@H](C(=O)N[C@@H](CCN)C(=O)N[C@H]1CCNC(=O)[C@H]([C@@H](C)O)NC(=O)[C@H](CCN)NC(=O)[C@H](CCN)NC(=O)[C@H](CC(C)C)NC(=O)[C@@H](Cc2ccccc2)NC(=O)[C@H](CCN)NC1=O)[C@@H](C)O (some centres not stated) ({Octanoyl(6-Me)}-[Dab]T[Dab][Dab][Dab][dF]L[Dab][Dab]T; lactam 4-C) | – | – | – | 2 (≈ 1.66 µM) | – | –
C[C@@H]1[C@H](O)[C@@H](C)/C=C/C=C/C=C/C=C/C=C/C=C/C=C/[C@H](O[C@@H]2O[C@H](C)[C@@H](O)[C@H](N)[C@@H]2O)C[C@@H]2O[C@](O)(C[C@@H](O)C[C@@H](O)[C@H](O)CC[C@@H](O)C[C@@H](O)CC(=O)O[C@H]1C)C[C@H](O)[C@H]2C(=O)O [AMPHOTERICIN B] | – | – | – | – | – | 2 (≈ 2.16 µM)
C[C@H]1O[C@@H]2CC(=O)O[C@@H]2C2=C1C(=O)c1c(ccc([C@H]3C[C@@H](N(C)C)[C@H](O)[C@@H](C)O3)c1O)C2=O [LACTOQUINOMYCIN] | 0.015 | 0.043 | 0.011 | 2 (≈ 4.37 µM) | 0.25 (≈ 0.546 µM) | 5 (≈ 10.9 µM)

— ChEMBL document CHEMBL4196207, “Medermycin-Type Naphthoquinones from the Marine-Derived Streptomyces sp. XMA39” (J Nat Prod, 2018)
